Series [1] deals with T1, Cannabinoid receptor 1 (Homo sapiens, UniProt P21554). Put plainly: Displacement of [3H]CP-55940 from human recombinant CB1 receptor expressed in CHO cells after 90 mins. The class given is cell-based. Summed up:
(§1)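 Competitive binding: [³H]CP-55,940 displaced from membranes of HEK 293 cells stably transfected with human or rat CB₂, or CHO cells stably transfected with human or rat CB₁. Reported as pKi. Determinations >2 (duplicate of duplicate).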
(In general: Displacement assays read how much labelled ligand stays bound in the presence of the test substance.)

The target of series [2] is T2, Cannabinoid receptor 2 (Homo sapiens, UniProt P34972). Kind of series: Agonist activity at human recombinant CB2 receptor expressed in HEK293 cells co-expressing chimeric Gaq/o protein by FLIPR assay. The class given is functional, cell-based. In a few lines:
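FLIPR functional assay in HEK 293 cells stably co-expressing chimeric Gαq/o protein and the CB receptor. Net peak evoked response was compared with the peak response to CP-55,940.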

Series [3] has as its target T3, Cannabinoid receptor 1 (Rattus norvegicus, UniProt P20272). Kind of series: Displacement of [3H]CP-55940 from rat recombinant CB1 receptor expressed in CHO cells after 90 mins. The class given is cell-based. In a few lines: as §1
Series [4] addresses T2, Cannabinoid receptor 2. Put plainly: Displacement of [3H]CP-55940 from human recombinant CB2 receptor expressed in HEK293 cells after 90 mins. The class given is cell-based. Summed up:
as §1

Series [5] addresses T2, Cannabinoid receptor 2. Put plainly: Agonist activity at human recombinant CB2 receptor expressed in HEK293 cells assessed as inhibition of forskolin-induced cAMP production after 20 mins by ELISA. Type of series: functional, cell-based. Summed up:
(§2)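 cAMP assay in HEK 293 cells stably expressing the relevant CB receptor, with a fixed concentration of forskolin. cAMP was quantified by ELISA. Activation is given as percent of the CP-55,940 control response.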

The target in series [6] is T4, Cannabinoid receptor 2 (Rattus norvegicus, UniProt Q9QZN9).
T4 sequence (Q9QZN9 whole entry): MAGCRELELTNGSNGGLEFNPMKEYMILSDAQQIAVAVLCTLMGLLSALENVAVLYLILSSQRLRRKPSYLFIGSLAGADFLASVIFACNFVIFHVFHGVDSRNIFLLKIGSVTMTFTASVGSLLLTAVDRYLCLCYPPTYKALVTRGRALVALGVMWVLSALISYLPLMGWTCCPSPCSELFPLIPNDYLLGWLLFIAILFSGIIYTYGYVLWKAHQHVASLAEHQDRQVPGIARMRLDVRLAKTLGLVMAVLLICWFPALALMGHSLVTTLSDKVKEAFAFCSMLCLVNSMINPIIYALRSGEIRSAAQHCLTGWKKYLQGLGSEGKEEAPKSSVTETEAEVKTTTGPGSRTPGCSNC
Kind of series: Displacement of [3H]CP-55940 from rat recombinant CB2 receptor expressed in HEK293 cells after 90 mins. Type of series: cell-based. Summed up:
as §1

Series [7] deals with T4, Cannabinoid receptor 2. Kind of series: Agonist activity at rat recombinant CB2 receptor expressed in HEK293 cells assessed as inhibition of forskolin-induced cAMP production after 20 mins by ELISA. The class given is functional, cell-based. Summed up: as §2
For orientation: cAMP levels reflect the balance of adenylyl cyclase and phosphodiesterase activity.

Series [8] can be described thus: Plasma protein binding in rat. Type of series: ADME, cell-free. Particulars: read-out: PPB (converted).
The nature of series [9]: Plasma protein binding in human. As to conditions: read-out: PPB (converted). Type of series: ADME, cell-free.
Another series concerns Rattus norvegicus. Put plainly: Neurotoxicity in rat assessed as decrease in spontaneous locomotory activity at 1 umol/kg, ip after 30 mins. The class given is toxicity, organism-based. Further details: scale not given: the % may be the effect or the level left. Particulars: in vivo, 0.5 h. In a few lines:
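Given intraperitoneally 30 min before testing; horizontal locomotor activity was recorded and compared across doses.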

The target of series [10] is T3, Cannabinoid receptor 1. Kind of series: Agonist activity at rat recombinant CB1 receptor expressed in HEK293 cells assessed as inhibition of forskolin-induced cAMP production after 20 mins by ELISA. The class given is functional, cell-based. Summed up: as §2
For series [11], the target named is T5, Cannabinoid receptor 2 (Rattus norvegicus) (UniProt Q9QZN9).
T5 sequence (whole entry): T4 sequence (Q9QZN9 whole entry)
Kind of series: Agonist activity at rat recombinant CB2 receptor expressed in HEK293 cells assessed as inhibition of forskolin-induced cAMP production after 20 mins by ELISA relative to CP55940. The class given is functional, cell-based. Summed up: as §2

Series [12] has as its target T1, Cannabinoid receptor 1. Put plainly: Agonist activity at human recombinant CB1 receptor expressed in HEK293 cells assessed as inhibition of forskolin-induced cAMP production after 20 mins by ELISA. The class given is functional, cell-based. Summed up:
as §2

T2 sequence (P34972 whole entry): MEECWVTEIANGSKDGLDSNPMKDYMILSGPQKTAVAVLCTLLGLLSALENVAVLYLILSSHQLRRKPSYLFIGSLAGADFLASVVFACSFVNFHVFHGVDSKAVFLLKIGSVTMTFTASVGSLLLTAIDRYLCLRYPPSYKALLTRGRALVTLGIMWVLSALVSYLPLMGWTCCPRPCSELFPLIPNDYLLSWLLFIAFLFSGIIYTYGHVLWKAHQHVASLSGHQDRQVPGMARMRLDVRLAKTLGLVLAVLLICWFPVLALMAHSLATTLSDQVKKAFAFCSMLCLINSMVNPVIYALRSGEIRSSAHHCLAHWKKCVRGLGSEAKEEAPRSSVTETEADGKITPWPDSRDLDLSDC
T1 sequence (P21554 whole entry): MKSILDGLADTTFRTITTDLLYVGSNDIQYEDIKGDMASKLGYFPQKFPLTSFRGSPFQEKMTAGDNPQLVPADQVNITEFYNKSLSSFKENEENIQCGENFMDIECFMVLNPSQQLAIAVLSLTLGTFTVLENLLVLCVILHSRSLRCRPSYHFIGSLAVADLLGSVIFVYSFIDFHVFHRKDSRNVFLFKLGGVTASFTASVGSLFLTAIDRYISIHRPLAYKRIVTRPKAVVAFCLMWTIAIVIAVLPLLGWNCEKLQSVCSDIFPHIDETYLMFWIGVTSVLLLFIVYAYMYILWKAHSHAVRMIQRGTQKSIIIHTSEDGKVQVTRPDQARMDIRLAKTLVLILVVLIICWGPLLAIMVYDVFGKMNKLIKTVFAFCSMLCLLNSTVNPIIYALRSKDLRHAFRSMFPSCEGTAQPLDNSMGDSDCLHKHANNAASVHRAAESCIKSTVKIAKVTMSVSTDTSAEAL
T3 sequence (P20272 whole entry): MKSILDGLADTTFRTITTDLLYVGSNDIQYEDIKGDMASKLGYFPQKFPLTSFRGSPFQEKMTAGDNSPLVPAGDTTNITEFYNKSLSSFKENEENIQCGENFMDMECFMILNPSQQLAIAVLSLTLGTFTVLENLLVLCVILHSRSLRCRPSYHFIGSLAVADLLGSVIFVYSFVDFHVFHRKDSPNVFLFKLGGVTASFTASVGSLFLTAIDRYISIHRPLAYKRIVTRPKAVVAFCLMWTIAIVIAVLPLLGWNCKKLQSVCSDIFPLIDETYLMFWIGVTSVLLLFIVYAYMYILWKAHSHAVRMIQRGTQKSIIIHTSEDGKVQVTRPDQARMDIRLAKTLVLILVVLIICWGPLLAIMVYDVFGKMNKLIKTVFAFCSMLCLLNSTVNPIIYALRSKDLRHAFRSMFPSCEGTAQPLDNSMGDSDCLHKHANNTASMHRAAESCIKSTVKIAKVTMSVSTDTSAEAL

Regarding `CCCNC(=O)c1c(NC(=O)C23CC4CC(CC2C4)C3)sc2c1CCCC2`, the Ki was 1910 nM at Cannabinoid receptor 1 [1], 46.8 nM at Cannabinoid receptor 1 [3], 1.95 nM on Cannabinoid receptor 2 [4] and 3.55 nM on Cannabinoid receptor 2 [6]. In addition, the IC50 was 83.2 nM on Cannabinoid receptor 2 [2] and 9.77 nM at Cannabinoid receptor 2 [5].

On to `CCNC(=O)c1c(NC(=O)C23CC4CC(CC2C4)C3)sc2c1CCOC2`, for which the Ki at Cannabinoid receptor 1 [1] was greater than 10000 nM; at Cannabinoid receptor 2 [4] it was 214 nM; on Cannabinoid receptor 2 [6], 295 nM.

On to `CCCNC(=O)c1c(NC(=O)C23CC4CC(CC(C4)O2)C3)sc2c1CCOC2`, for which the figures for the Ki on Cannabinoid receptor 1 [1], on Cannabinoid receptor 2 [4] and at Cannabinoid receptor 2 [6] were greater than 10000 nM, 257 nM and 490 nM, respectively.

Turning to `O=C(c1c(NC(=O)C23CC4CC(CC2C4)C3)sc2c1CCOC2)N1CCOCC1`, the Ki is greater than 10000 nM at Cannabinoid receptor 1 [1], greater than 10000 nM at Cannabinoid receptor 1 [3], 91.2 nM at Cannabinoid receptor 2 [4] and greater than 10000 nM at Cannabinoid receptor 2 [6].

Consider `CCCNC(=O)c1c(NC(=O)C2C(C)(C)C2(C)C)sc2c1CCOC2`, for which the Ki at Cannabinoid receptor 1 [1] was greater than 10000 nM; on Cannabinoid receptor 1 [3] it was 191 nM; on Cannabinoid receptor 2 [4], 91.2 nM; at Cannabinoid receptor 2 [6], 4.37 nM. For the same compound, the half-maximal inhibitory concentration (IC50) on Cannabinoid receptor 2 [2] is 52.5 nM; on Cannabinoid receptor 2 [7] it was greater than 10000 nM; on Cannabinoid receptor 2 [5], 1 nM.

Turning to `CCCNC(=O)c1c(NC(=O)C23CC4CC(CC2C4)C3)sc2c1CCNC2`, the fraction unbound in series [8] and in series [9] was less than 0.01 throughout. Moreover, at Cannabinoid receptor 2 [4], the Ki is greater than 1000 nM.

With `CCCNC(=O)c1c(NC(=O)C2CC3CCC2C3)sc2c1CCOC2` (centres undefined), the values for the Ki at Cannabinoid receptor 1 [1], at Cannabinoid receptor 2 [4] and on Cannabinoid receptor 2 [6] were greater than 10000 nM, 105 nM and 269 nM, respectively.

As for `CCCNC(=O)c1c(NC(=O)C23CC4CC(CC2C4)C3)sc2c1CCN(C)C2`, the Ki on Cannabinoid receptor 1 [1] is greater than 10000 nM; at Cannabinoid receptor 2 [4], 91.2 nM; on Cannabinoid receptor 2 [6], 5.89 nM. The IC50 at Cannabinoid receptor 2 [2] was greater than 10000 nM.

On to `O=C(CCCN1CCC(O)(c2ccc(Cl)cc2)CC1)c1ccc(F)cc1` [HALOPERIDOL], for which the Activity with Rattus norvegicus is reported as 68%.

Regarding `COCCNC(=O)c1c(NC(=O)C23CC4CC(CC2C4)C3)sc2c1CCOC2`, the Ki on Cannabinoid receptor 1 [1] was greater than 10000 nM; at Cannabinoid receptor 2 [4] it was 120 nM; on Cannabinoid receptor 2 [6] it was 263 nM.

`CCCNC(=O)c1c(NC(=O)c2c(F)cccc2C(F)(F)F)sc2c1CCOC2`: the figures for the Ki on Cannabinoid receptor 1 [1], at Cannabinoid receptor 2 [4] and at Cannabinoid receptor 2 [6] were greater than 10000 nM, 105 nM and 331 nM, respectively.

For the compound `O=C(c1c(NC(=O)C23CC4CC(CC2C4)C3)sc2c1CCOC2)N1CC(F)(F)C1`, the Ki is 3390 nM at Cannabinoid receptor 1 [1], 66.1 nM on Cannabinoid receptor 1 [3], 5.62 nM at Cannabinoid receptor 2 [4] and 46.8 nM at Cannabinoid receptor 2 [6]. Moreover, the half-inhibitory concentration (IC50) on Cannabinoid receptor 2 [2] is 5.62 nM; on Cannabinoid receptor 1 [10], 229 nM; at Cannabinoid receptor 2 [7], 9.55 nM; at Cannabinoid receptor 2 [5] it was 0.2 nM; at Cannabinoid receptor 1 [12], 550 nM. In addition, in series [11], the Imax turned out to be 53%.

In the case of `CCCNC(=O)c1c(NC(=O)C23CC4CC(CC(C4)C2)C3)sc2c1CCOC2`, the Ki on Cannabinoid receptor 1 [1] was greater than 10000 nM; on Cannabinoid receptor 1 [3], 525 nM; on Cannabinoid receptor 2 [4], 33.9 nM; at Cannabinoid receptor 2 [6], 20 nM. In addition, the fraction unbound in series [8] and in series [9] was less than 0.01 in each case. In addition, the 50% inhibitory concentration (IC50) at Cannabinoid receptor 2 [2] was 42.7 nM; at Cannabinoid receptor 2 [7], greater than 10000 nM; on Cannabinoid receptor 2 [5], 11.2 nM.

By Ki is commonly meant the dissociation constant of the complex between target and ligand, obtained from inhibition or displacement. The term IC50 denotes the point on the concentration scale where inhibition reaches its midpoint.

Values taken from ChEMBL document CHEMBL2010740, “Synthesis and evaluation of 2-amido-3-carboxamide thiophene CB₂ receptor agonists for pain management” (Bioorg Med Chem Lett, 2012).
